Experimental data taken from ChEMBL document CHEMBL4428026, “Discovery of New Monocarbonyl Ligustrazine-Curcumin Hybrids for Intervention of Drug-Sensitive and Drug-Resistant Lung Cancer” (J Med Chem, 2016).
Calls of active or inactive are those of the source. The rule behind the calls is not given here.

Assays:
A549 [1] = test: Induction of ROS generation in human A549 cells 2.1 to 4.2 uM after 60 mins by DHE staining-based fluorescence assay in presence of GSH; type: functional, cell-based
A549 [2] = test: Decrease in TrxR expression in human A549 cells at 2.1 to 4.2 uM after 24 hrs by Western blot method; type: functional, cell-based
How it was run: (§1)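 Cells were plated at 1 × 10^6/well overnight, then treated 24 h with vehicle DMSO (0.1%, v/v) or compound (A549, 2.1 or 4.2 µM; A549/DDP, 0.6 or 1.2 µM). Lysis was at 4 °C. Lysates were run on SDS-PAGE (7.5% gel, 20 µg/lane) and immunoblotted with ECL detection; phospho-Akt Ser473 and phospho-ERK Thr202/Tyr204 were probed. Bands were normalized to GAPDH (TrxR, Trx) or β-actin. Three independent experiments were run.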

A549 [3] = test: Antiproliferative activity against human A549 cells after 72 hrs by MTT assay; type: functional, cell-based; details: A549, 72 h
How it was run: (§2)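 Cells (A549, A549/DDP, SPC-A-1, LTEP-G-2, non-tumor bronchial epithelial HBE) were exposed in triplicate to vehicle or compound for 72 h. MTT (5 mg/mL in PBS) was then added for 4 h, formazan was dissolved in DMSO, and absorbance was read at 570 nm. IC50 values were derived from viability.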

A549/CDDP [4] = test: Inhibition of ERK phosphorylation in human A549/CDDP cells at 0.6 to 1.2 uM after 24 hrs by Western blot method; type: cell-based; how it was run: as §1
A549/CDDP [5] = test: Induction of ROS generation in human A549/CDDP cells 0.6 to 1.2 uM after 60 mins by DHE staining-based fluorescence assay in presence of GSH; type: functional, cell-based
[6] = Acute toxicity in ICR mouse assessed as mortality at 200 to 450 mg/kg, ip measured at 1 hr post treatment; type: organism-based; details: in vivo
How it was run: (§3)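 Male and female ICR mice (7 weeks), randomized, 10 per group, given one intraperitoneal dose at 200, 250, 300, 350, 400 or 450 mg/kg. Animals were watched for abnormal behaviour and deaths up to two weeks. Deaths were tallied at 1 h, 4 h, day 3 and days 4-14, with survival on day 14. LD50 was calculated with 95% confidence limits.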

A549/CDDP [7] = test: Inhibition of NFkappaB phosphorylation in human A549/CDDP cells at 0.6 to 1.2 uM after 24 hrs by Western blot method; type: cell-based; how it was run: as §1
A549/CDDP [8] = test: Induction of apoptosis in human A549/CDDP cells assessed as increase in Bax expression at 0.6 to 1.2 uM after 24 hrs by Western blot method; type: functional, cell-based; how it was run: as §1
[9] = Acute toxicity in ICR mouse assessed as survival at 250 mg/kg, ip measured on day 14; type: organism-based; details: in vivo; how it was run: as §3
A549/CDDP [10] = test: Effect on NFkappaB expression in human A549/CDDP cells at 0.6 to 1.2 uM after 24 hrs by Western blot method; type: functional, cell-based; how it was run: as §1
A549 [11] = test: Induction of apoptosis in human A549 cells assessed as increase in cleaved PARP level at 2.1 to 4.2 uM after 24 hrs by Western blot method; type: functional, cell-based; how it was run: as §1
A549/CDDP [12] = test: Decrease in P-gp mRNA level in human A549/CDDP cells at 0.6 to 1.2 uM after 24 hrs by RT-PCR method; type: functional, cell-based
How it was run: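 A549/DDP cells (1 × 10^6) were treated with vehicle or 0.6 or 1.2 µM compound for 24 h. Total RNA was reverse-transcribed with oligo dT primers. ABCB1 transcripts were quantified by real-time RT-PCR relative to GAPDH and expressed as fold of the 0.1% DMSO control. Three independent experiments were run.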

A549/CDDP [13] = test: Decrease in TrxR expression in human A549/CDDP cells at 0.6 to 1.2 uM after 24 hrs by Western blot method; type: functional, cell-based; how it was run: as §1
A549/CDDP [14] = test: Anticancer activity against human A549/CDDP cells xenografted in BALB/c nude mouse assessed as tumor growth inhibition at 40 mg/kg, ip administered daily for 15 consecutive days measured every 3 days; type: functional; details: 15 days, read-out: TGI
How it was run: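 Both sexes of athymic BALB/c nude mice (4-5 weeks) were inoculated subcutaneously with A549/DDP cells (1 × 10^7/mouse). Once tumors reached 180-200 mm3, mice were randomized (n = 8). They received ip dosing daily for 15 consecutive days, with vehicle PBS/DMSO/cremophor-EL (8:1:1). Tumors were measured by caliper and volume was taken as width2 × length/2. Growth inhibition was taken from tumor weight (w/w).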

A549/CDDP [15] = test: Induction of apoptosis in human A549/CDDP cells assessed as increase in Bax to Bcl2 ratio at 0.6 to 1.2 uM after 24 hrs by Western blot method; type: functional, cell-based; how it was run: as §1
[16] = Toxicity in BALB/c nude mouse xenografted with human A549/CDDP cells assessed as body weight at 40 mg/kg, ip administered daily for 15 consecutive days measured on day 1 (reference value: 19.3 +/- 1.55 g); type: organism-based; details: in vivo
A549/CDDP [17] = test: Antiproliferative activity against human A549/CDDP cells after 72 hrs by MTT assay; type: functional, cell-based; how it was run: as §2
A549 [18] = test: Inhibition of NFkappaB phosphorylation in human A549 cells at 2.1 to 4.2 uM after 24 hrs by Western blot method; type: cell-based; how it was run: as §1
[19] = Cytotoxicity against NHBE cells after 72 hrs by MTT assay; type: cell-based; details: Homo sapiens; how it was run: as §2
A549/CDDP [20] = test: Decrease in Trx expression in human A549/CDDP cells at 0.6 to 1.2 uM after 24 hrs by Western blot method; type: functional, cell-based; how it was run: as §1
A549 [21] = test: Effect on ERK expression in human A549 cells at 2.1 to 4.2 uM after 24 hrs by Western blot method; type: functional, cell-based; how it was run: as §1
A549/CDDP [22] = test: Induction of apoptosis in human A549/CDDP cells assessed as decrease in Bcl2 expression at 0.6 to 1.2 uM after 24 hrs by Western blot method; type: functional, cell-based; how it was run: as §1
[23] = Acute toxicity in ICR mouse assessed as survival at 200 mg/kg, ip measured on day 14; type: organism-based; details: in vivo; how it was run: as §3
A549 [24] = test: Induction of ROS generation in human A549 cells 2.1 to 4.2 uM after 60 mins by DHE staining-based fluorescence assay in presence of NAC; type: functional, cell-based
A549/CDDP [25] = test: Decrease in P-gp expression in human A549/CDDP cells at 0.6 to 1.2 uM after 24 hrs by Western blot method; type: functional, cell-based
How it was run: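 A549/DDP cells were treated for 24 h with vehicle DMSO (0.1%, v/v) or 0.6 or 1.2 µM compound. Lysates were run on SDS-PAGE (7.5% gel, 20 µg/lane), blotted to PVDF and probed with anti-P-gp, with detection by ECL. P-gp was normalized to β-actin. Three independent experiments were run.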

A549 [26] = test: Induction of ROS generation in human A549 cells 2.1 to 4.2 uM after 60 mins by DHE staining-based fluorescence assay; type: functional, cell-based
How it was run: (§4)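 A549 or A549/DDP cells were treated in triplicate for 60 min with vehicle DMSO (0.1%, v/v) or a range of compound concentrations. Cells were stained with dihydroethidium, and intracellular ROS fluorescence was read on a microplate reader at 300 and 610 nm. Three independent experiments were run.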

A549/CDDP [27] = test: Induction of ROS generation in human A549/CDDP cells 2.1 to 4.2 uM after 60 mins by DHE staining-based fluorescence assay; type: functional, cell-based; how it was run: as §4

COc1cc(/C=C/C(=O)/C=C/c2nc(C)c(C)nc2C)ccc1O
Activity (A549 [1]): inactive | Activity (A549 [2]): Active | IC50 (A549 [3]): 2.19 µM | inhibition (A549/CDDP [4]): Active | Activity (A549/CDDP [5]): inactive | Activity [6]: Non-Toxic | inhibition (A549/CDDP [7]): Active | Activity (A549/CDDP [8]): Active | survival at 14 day [9]: 60% | Activity (A549/CDDP [10]): inactive | Activity (A549 [11]): Active | Activity (A549/CDDP [12]): Active | Activity (A549/CDDP [13]): Active | inhibition in vivo at 40 mg/kg (A549/CDDP [14]): 67% | Activity (A549/CDDP [15]): Active | Activity [16]: 19.9 g | IC50 (A549/CDDP [17]): 0.6 µM | inhibition (A549 [18]): Active | IC50 [19]: 21.3 µM | Activity (A549/CDDP [20]): Active | Activity (A549 [21]): inactive | Activity (A549/CDDP [22]): Active | survival at 14 day [23]: 90% | Activity (A549 [24]): inactive | Activity (A549/CDDP [25]): Active | Activity (A549 [26]): Active | Activity (A549/CDDP [27]): Active
